The source of these data is ChEMBL document CHEMBL4382192, “Discovery of a potent dual ALK and EGFR T790M inhibitor” (Eur J Med Chem, 2017).

Molecules are shown by their SMILES.

The target in data set [1] is Serine/threonine-protein kinase BRSK1 (Homo sapiens) (UniProt Q8TDC3). Nature of the data set: Binding affinity to wild-type human partial length BRSK1 (M1 to E754 residues) expressed in bacterial expression system assessed as residual binding level at 1 uM by Kinomescan method relative to control.
A short description of data set [2]: Tmax in mouse at 10 mg/kg, po. The following applies: in vivo. Format: ADME, organism-based.
The target of data set [3] is Inhibitor of nuclear factor kappa-B kinase subunit alpha (Homo sapiens) (UniProt O15111). Briefly: Binding affinity to wild-type human full length IKK-alpha (M1 to E745 residues) expressed in mammalian expression system assessed as residual binding level at 1 uM by Kinomescan method relative to control. Summed up: (§1)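 Single-point kinome-wide KINOMEscan binding panel, test compound at 1 μM, run by the provider's standard protocol.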

Data set [4] concerns the target Macrophage-stimulating protein receptor (Homo sapiens) (UniProt Q04912). Briefly: Binding affinity to wild-type human partial length MST1R (I1057 to L1363 residues) expressed in bacterial expression system assessed as residual binding level at 1 uM by Kinomescan method relative to control.
In data set [5] the target is Tyrosine-protein kinase Tec (Homo sapiens) (UniProt P42680). Briefly: Binding affinity to wild-type human partial length TEC (L341 to D620 residues) expressed in bacterial expression system assessed as residual binding level at 1 uM by Kinomescan method relative to control.
For data set [6], the target named is Dual specificity mitogen-activated protein kinase kinase 3 (Homo sapiens) (UniProt P46734). Nature of the data set: Binding affinity to wild-type human full length MEK3 (M1 to S318 residues) expressed in mammalian expression system assessed as residual binding level at 1 uM by Kinomescan method relative to control. The essentials:
as §1

Data set [7] deals with Tyrosine-protein kinase JAK3 (Homo sapiens) (UniProt P52333). Briefly: Binding affinity to wild-type human partial length JAK3 JH1 catalytic domain (I781 to S1124 residues) expressed in mammalian expression system assessed as residual binding level at 1 uM by Kinomescan method relative to control.
The nature of data set [8]: Metabolic stability in mouse liver microsomes assessed as parent compound remaining at 1 uM after 30 mins in presence of NADPH by LC/MS/MS analysis. The data set is classed as ADME, Microsome. Conditions: read-out: Stability. Summed up:
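Compound at 1 μM final with 0.5 mg/mL microsomal protein in 100 mM phosphate buffer pH 7.4 at 37 °C, started by adding an NADPH-regenerating system. Reactions were quenched with cold acetonitrile at 0 and 30 min and spun down. Supernatant was analysed by LC-MS/MS. The 0-min sample, quenched before NADPH addition, was set as 100%, and percent parent remaining came from peak areas.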
In general terms: Liver microsomes are a subcellular fraction often used to study metabolism.

The target in data set [9] is Mast/stem cell growth factor receptor Kit (Homo sapiens) (UniProt P10721). Briefly: Binding affinity to wild-type human partial length autoinhibited KIT (Y545 to D952 residues) expressed in mammalian expression system assessed as residual binding level at 1 uM by Kinomescan method relative to control.
In data set [10] the target is Phosphatidylinositol 4-kinase beta (Homo sapiens) (UniProt Q9UBF8). Nature of the data set: Binding affinity to wild-type human full length PIK4CB (M1 to M828 residues) expressed in mammalian expression system assessed as residual binding level at 1 uM by Kinomescan method relative to control. The essentials: as §1
The target of data set [11] is Calcium/calmodulin-dependent protein kinase type 1D (Homo sapiens) (UniProt Q8IU85). Nature of the data set: Binding affinity to wild-type human partial length CAMK1D (M1 to K299 residues) expressed in bacterial expression system assessed as residual binding level at 1 uM by Kinomescan method relative to control.
For data set [12], the system named is Mycobacterium tuberculosis. Nature of the data set: Binding affinity to wild-type Mycobacterium tuberculosis partial length PKNB (M1 to G279 residues) expressed in mammalian expression system assessed as residual binding level at 1 uM by Kinomescan method relative to control. The essentials:
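Kinome-wide selectivity panel run by the KINOMEscan method, with the test compound at a single concentration of 1 μM. Wild-type and mutant kinases were profiled in the same screen.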

The target in data set [13] is Protein kinase C iota type (Homo sapiens) (UniProt P41743). Briefly: Binding affinity to wild-type human partial length PRKCI (H215 to V587 residues) expressed in mammalian expression system assessed as residual binding level at 1 uM by Kinomescan method relative to control.
The target in data set [14] is Serine/threonine-protein kinase 16 (Homo sapiens) (UniProt O75716). Nature of the data set: Binding affinity to wild-type human partial length STK16 (G11 to I305 residues) expressed in bacterial expression system assessed as residual binding level at 1 uM by Kinomescan method relative to control.
Data set [15] addresses Mitogen-activated protein kinase kinase kinase 5 (Homo sapiens) (UniProt Q99683). Briefly: Binding affinity to wild-type human partial length ASK1 (E648 to S964 residues) expressed in bacterial expression system assessed as residual binding level at 1 uM by Kinomescan method relative to control.
For data set [16], the target named is Ephrin type-B receptor 6 (Homo sapiens) (UniProt O15197). Nature of the data set: Binding affinity to wild-type human partial length EPHB6 (Q634 to P948 residues) expressed in mammalian expression system assessed as residual binding level at 1 uM by Kinomescan method relative to control.
In data set [17] the target is Serine/threonine-protein kinase MARK1 (Homo sapiens) (UniProt Q9P0L2). Nature of the data set: Binding affinity to wild-type human partial length MARK1 (Q30 to T341 residues) expressed in bacterial expression system assessed as residual binding level at 1 uM by Kinomescan method relative to control.
The target in a further data set is Insulin receptor (Homo sapiens, UniProt P06213). Nature of the data set: Binding affinity to wild-type human partial length INSR (P997 to E1318 residues) expressed in mammalian expression system assessed as residual binding level at 1 uM by Kinomescan method relative to control.
Data set [18] addresses Serine/threonine-protein kinase 33 (Homo sapiens) (UniProt Q9BYT3). Briefly: Binding affinity to wild-type human full length STK33 (M1 to L514 residues) expressed in bacterial expression system assessed as residual binding level at 1 uM by Kinomescan method relative to control.
In data set [19] the target is Hormonally up-regulated neu tumor-associated kinase (Homo sapiens) (UniProt P57058). Nature of the data set: Binding affinity to wild-type human partial length HUNK (A31 to K354 residues) expressed in bacterial expression system assessed as residual binding level at 1 uM by Kinomescan method relative to control.
Data set [20] deals with Wee1-like protein kinase (Homo sapiens) (UniProt P30291). Nature of the data set: Binding affinity to wild-type human partial length WEE1 (M291 to K575 residues) expressed in bacterial expression system assessed as residual binding level at 1 uM by Kinomescan method relative to control.
Data set [21] addresses Cytoplasmic tyrosine-protein kinase BMX (Homo sapiens) (UniProt P51813). Briefly: Binding affinity to wild-type human full length BMX (M1 to H675 residues) expressed in bacterial expression system assessed as residual binding level at 1 uM by Kinomescan method relative to control.
For data set [22], the target named is MAP kinase-interacting serine/threonine-protein kinase 1 (Homo sapiens) (UniProt Q9BUB5). Briefly: Binding affinity to wild-type human full length MKNK1 (M1 to L424 residues) expressed in mammalian expression system assessed as residual binding level at 1 uM by Kinomescan method relative to control. Summed up:
as §1

Mitogen-activated protein kinase kinase kinase 5 (Homo sapiens), sequence (Q99683 whole entry, the tested form may be a part): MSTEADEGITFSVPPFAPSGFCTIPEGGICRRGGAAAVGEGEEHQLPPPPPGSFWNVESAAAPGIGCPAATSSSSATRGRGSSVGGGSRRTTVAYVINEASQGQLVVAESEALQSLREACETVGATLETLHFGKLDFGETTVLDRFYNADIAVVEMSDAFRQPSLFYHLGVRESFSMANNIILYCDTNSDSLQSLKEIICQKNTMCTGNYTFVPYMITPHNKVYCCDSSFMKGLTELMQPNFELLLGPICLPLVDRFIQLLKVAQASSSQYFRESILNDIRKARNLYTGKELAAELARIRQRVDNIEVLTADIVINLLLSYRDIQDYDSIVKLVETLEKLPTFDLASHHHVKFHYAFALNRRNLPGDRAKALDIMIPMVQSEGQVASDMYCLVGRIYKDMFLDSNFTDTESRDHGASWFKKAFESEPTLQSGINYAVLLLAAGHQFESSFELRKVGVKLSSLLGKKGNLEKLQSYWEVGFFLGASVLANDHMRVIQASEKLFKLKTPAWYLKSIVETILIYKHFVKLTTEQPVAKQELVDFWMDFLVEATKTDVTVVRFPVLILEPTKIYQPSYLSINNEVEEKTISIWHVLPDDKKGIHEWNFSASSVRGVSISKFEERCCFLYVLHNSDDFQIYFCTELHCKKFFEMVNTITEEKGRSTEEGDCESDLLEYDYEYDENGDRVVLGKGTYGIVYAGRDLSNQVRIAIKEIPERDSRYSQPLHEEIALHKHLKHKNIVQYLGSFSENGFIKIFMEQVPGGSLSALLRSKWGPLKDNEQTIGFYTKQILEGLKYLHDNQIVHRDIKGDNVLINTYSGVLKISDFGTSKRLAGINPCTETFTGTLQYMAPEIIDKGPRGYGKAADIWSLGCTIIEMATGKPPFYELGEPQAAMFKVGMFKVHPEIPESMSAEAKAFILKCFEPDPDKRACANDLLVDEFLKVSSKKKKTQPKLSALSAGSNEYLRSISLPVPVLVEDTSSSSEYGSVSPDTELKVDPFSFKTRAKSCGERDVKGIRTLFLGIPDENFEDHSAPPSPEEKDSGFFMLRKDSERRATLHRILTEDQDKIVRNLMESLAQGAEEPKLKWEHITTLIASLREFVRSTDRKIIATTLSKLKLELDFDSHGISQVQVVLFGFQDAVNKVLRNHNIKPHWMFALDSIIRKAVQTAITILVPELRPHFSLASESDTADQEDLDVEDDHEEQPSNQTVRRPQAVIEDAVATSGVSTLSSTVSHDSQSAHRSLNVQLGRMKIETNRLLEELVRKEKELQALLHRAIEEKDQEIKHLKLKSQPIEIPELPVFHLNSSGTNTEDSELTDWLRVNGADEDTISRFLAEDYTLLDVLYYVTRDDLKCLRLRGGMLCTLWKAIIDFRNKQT
Serine/threonine-protein kinase 33 (Homo sapiens), sequence (Q9BYT3 whole entry, looked up, the tested form may be a part): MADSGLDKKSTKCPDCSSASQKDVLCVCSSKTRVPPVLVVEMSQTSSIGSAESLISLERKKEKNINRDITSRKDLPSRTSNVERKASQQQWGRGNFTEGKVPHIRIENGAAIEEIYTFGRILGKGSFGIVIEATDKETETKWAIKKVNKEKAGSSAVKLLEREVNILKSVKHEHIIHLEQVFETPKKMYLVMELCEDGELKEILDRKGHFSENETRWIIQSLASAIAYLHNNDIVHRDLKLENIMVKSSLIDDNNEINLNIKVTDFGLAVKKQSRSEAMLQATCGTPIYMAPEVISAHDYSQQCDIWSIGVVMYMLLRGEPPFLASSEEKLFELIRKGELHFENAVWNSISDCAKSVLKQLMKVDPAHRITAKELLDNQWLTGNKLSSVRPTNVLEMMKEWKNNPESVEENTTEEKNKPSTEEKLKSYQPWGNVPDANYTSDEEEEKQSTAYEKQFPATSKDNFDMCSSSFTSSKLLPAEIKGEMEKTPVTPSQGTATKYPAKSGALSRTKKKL
Mast/stem cell growth factor receptor Kit (Homo sapiens), sequence (P10721 whole entry, the tested form may be a part): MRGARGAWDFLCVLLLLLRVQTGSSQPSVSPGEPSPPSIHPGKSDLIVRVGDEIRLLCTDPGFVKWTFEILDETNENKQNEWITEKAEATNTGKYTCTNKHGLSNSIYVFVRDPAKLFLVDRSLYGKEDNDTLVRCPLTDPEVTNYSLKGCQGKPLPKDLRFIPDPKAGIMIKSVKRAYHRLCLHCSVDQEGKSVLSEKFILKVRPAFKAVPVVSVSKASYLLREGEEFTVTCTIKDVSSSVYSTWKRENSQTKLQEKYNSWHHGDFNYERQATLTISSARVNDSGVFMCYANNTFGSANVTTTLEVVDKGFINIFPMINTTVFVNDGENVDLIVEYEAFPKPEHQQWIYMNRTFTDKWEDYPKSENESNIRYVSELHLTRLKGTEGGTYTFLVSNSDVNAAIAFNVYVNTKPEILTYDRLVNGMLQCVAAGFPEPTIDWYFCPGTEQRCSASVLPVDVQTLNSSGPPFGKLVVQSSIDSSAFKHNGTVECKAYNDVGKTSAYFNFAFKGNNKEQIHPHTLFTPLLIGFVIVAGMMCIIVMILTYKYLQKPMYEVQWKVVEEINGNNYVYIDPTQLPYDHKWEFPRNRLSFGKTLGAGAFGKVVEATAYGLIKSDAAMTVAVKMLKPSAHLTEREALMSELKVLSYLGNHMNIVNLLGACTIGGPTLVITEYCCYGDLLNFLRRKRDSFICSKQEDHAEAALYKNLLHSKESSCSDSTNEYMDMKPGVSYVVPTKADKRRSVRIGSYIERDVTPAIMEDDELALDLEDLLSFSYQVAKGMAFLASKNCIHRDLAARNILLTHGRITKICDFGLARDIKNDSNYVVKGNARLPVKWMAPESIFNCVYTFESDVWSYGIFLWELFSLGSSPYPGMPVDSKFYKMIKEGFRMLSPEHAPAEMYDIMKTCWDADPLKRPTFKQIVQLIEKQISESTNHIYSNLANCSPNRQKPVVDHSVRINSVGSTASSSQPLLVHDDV
Wee1-like protein kinase (Homo sapiens), sequence (P30291 whole entry, looked up, the tested form may be a part): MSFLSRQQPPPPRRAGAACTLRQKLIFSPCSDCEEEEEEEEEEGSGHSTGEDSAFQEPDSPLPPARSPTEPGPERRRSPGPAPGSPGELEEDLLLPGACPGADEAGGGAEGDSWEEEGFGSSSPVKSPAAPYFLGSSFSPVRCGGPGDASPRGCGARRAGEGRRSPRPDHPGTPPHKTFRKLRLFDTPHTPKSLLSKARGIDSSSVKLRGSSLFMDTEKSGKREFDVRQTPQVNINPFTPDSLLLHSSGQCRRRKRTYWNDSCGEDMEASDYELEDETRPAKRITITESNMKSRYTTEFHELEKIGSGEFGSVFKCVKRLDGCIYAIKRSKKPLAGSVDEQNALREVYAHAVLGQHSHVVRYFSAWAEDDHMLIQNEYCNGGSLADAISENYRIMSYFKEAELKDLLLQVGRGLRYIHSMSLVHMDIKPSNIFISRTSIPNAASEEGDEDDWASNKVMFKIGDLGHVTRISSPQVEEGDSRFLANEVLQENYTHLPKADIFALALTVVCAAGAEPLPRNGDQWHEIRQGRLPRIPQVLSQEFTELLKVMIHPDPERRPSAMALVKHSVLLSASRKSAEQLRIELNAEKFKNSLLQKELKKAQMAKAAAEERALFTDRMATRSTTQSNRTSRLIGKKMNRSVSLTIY
Serine/threonine-protein kinase BRSK1 (Homo sapiens), sequence (Q8TDC3 whole entry, the tested form may be a part): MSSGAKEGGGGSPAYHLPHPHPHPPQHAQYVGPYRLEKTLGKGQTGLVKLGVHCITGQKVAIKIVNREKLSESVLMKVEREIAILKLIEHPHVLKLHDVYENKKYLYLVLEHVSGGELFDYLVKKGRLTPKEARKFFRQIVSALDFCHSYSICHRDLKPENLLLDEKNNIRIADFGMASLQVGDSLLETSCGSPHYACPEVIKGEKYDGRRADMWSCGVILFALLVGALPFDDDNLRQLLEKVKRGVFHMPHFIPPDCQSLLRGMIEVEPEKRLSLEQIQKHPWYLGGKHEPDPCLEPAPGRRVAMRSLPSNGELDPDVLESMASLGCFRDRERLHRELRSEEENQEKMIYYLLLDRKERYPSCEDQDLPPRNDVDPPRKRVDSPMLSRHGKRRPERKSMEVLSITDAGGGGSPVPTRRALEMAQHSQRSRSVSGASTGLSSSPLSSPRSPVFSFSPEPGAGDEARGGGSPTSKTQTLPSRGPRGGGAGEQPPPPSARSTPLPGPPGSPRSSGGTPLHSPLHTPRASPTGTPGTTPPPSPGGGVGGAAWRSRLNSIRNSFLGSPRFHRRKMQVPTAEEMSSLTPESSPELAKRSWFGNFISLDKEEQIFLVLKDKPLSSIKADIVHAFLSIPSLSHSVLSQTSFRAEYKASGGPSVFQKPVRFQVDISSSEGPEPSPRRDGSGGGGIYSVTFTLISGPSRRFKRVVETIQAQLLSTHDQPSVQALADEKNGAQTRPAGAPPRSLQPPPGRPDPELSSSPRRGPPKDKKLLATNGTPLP
Dual specificity mitogen-activated protein kinase kinase 3 (Homo sapiens), sequence (P46734 whole entry, the tested form may be a part): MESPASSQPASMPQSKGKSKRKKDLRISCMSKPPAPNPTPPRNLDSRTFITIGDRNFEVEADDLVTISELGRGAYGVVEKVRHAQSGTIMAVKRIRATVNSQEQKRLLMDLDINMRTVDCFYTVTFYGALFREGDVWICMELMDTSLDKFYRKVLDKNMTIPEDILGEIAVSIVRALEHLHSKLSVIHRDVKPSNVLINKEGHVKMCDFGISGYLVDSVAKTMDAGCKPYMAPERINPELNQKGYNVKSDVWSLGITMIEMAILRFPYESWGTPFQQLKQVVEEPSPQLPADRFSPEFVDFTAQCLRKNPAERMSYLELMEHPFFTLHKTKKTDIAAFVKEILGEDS
Calcium/calmodulin-dependent protein kinase type 1D (Homo sapiens), sequence (Q8IU85 whole entry, looked up, the tested form may be a part): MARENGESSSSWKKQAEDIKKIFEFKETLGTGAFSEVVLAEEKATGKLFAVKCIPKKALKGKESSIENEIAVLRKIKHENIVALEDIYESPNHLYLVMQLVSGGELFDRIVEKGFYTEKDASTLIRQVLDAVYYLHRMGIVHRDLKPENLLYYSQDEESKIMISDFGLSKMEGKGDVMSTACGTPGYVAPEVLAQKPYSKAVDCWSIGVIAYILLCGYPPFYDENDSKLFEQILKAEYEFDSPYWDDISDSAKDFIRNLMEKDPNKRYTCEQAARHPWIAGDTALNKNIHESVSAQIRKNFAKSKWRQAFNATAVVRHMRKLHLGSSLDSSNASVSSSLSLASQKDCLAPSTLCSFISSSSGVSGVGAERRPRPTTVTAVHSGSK

Take `C=CC(=O)Nc1cc(Nc2ncc(Cl)c(Nc3ccccc3S(=O)(=O)C(C)C)n2)c(OC)cc1N(C)CCN(C)C`: the Activity in data set [1] amounted to 49%; in data set [3], 96%; in data set [4], 100%; in data set [5], 1%; in [6], 52%; in data set [7], 0%. Also, the Activity in data set [9] was 66%; in [10], 69%; in [11], 9.9%; in data set [12], 50%; in [13], 73%; in data set [14], 64%. Further, the Activity in data set [15] amounted to 100%; in data set [16], 15%; in [17], 40%; on Insulin receptor, 0%; in data set [18], 2%; in data set [19], 39%. Further, the Activity in [20] was determined as 94%; in [21], 4.5%; in data set [22], 90%. Also, in data set [2], the Tmax amounted to 1.17 h. Further, the remaining at 0.5 h, 1 µM in [8] is 12%.

By Tmax is commonly meant the time from dosing to the highest level.
